This is a sample that favours compounds with a hit; in the whole collection about 2.9% have one here.
Beta2AR agonist: activates human beta-2 adrenergic receptor causing internalization | P07550 | Am2.2-beta2AR cells, FAP receptor internalization, flow cytometry | response, % (no concentration beside the values) | 340,000 compounds, 0.43% hits | AID 504454;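 active = response above a set limit, near 3 SD of response in nonfluorescent compounds, cut at about 42% in these data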
Target sequence (P07550 whole entry, looked up): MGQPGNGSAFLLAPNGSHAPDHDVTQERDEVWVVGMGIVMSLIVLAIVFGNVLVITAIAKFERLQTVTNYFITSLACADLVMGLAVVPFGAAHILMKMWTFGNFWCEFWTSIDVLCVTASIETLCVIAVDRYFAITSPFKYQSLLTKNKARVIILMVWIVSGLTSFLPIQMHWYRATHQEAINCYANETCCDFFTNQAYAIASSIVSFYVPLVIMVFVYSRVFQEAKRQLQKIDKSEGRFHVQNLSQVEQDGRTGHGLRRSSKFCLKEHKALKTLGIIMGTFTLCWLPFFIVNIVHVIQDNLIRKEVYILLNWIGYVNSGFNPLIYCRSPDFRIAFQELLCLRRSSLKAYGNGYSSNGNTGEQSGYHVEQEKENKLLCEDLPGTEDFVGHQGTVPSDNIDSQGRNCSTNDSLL
MEKK3 PB1 HTS: MEKK3-MEK5 PB1 interaction, increase or decrease; Q99759; bead-based flow cytometry, Alexa488-MEK5 binding to MEKK3; actives lie on both sides; 0 = blocked by unlabeled MEK5, 100 = vehicle; binding response (% of control), % at 10 µM; 290,000 compounds, 1.4% hits; AID 1529;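 active = binding response more than 3 SD above or below the average of its plate-row segment, actives on both sides; inconclusive = wells at one plate position flagged as instrument error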;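 also: Alexa488 bead fluorescence after subtracting the streptavidin-only scavenger bead signal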
Dynein cargo inh: blocks dynein driven cargo transport along microtubules | z-score, hits read low | AID 1381 | 3617.4 mouse cells, GR-EGFP nuclear translocation imaging; test concentration mostly 20 µM; stimulated with dexamethasone, 1 µM; hits give low values | 220,000 compounds, 0.47% hits;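 active = plate z-score of nuclear minus cytoplasmic receptor signal below a set negative limit, without overly bright fluorescence or cell loss, cut at about -3.5 in these data, passing the limit was not always enough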;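 also: z-score of nuclear minus cytoplasmic ring GR-EGFP intensity difference per well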
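Buffer or medium: Induction medium lacking tetracycline, stripped serum | Also added: Dexamethasone agonist, 1.0 µM final, for 30 min | Timing: 48 h induction, 1 h compound, 30 min dex at 37 °C | Detection: Formaldehyde fixation, Hoechst nuclear stain, 10x automated fluorescence imaging | Measure: Nuclear versus cytoplasmic GR-EGFP signal, averaged per well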
MEKK2mut PB1 HTS: signal of MEK5 binding to mutant human MEKK2 PB1 domain; AID 1530; bead flow cytometry, Alexa488-MEK5 binding to MEKK2 mutant; percent response, % at 10 µM; 290,000 compounds, 0.35% hits; in the data active = percent response above about 24%, passing the limit was not always enough
MEKK2 WT-MEK5: raises or lowers MEK5 binding to wildtype human MEKK2 PB1 domain; 290,000 compounds, 1.1% hits; bead flow cytometry, Alexa488-MEK5 binding to MEKK2 WT; actives lie on both sides; binding response (% of control), % at 10 µM; AID 1531; in the data active = binding response below about 67% or above about 130%; inconclusive = no clear call, values can overlap the other calls; inactive = in between
ATG4B inhibitor: inhibitors of human ATG4B cysteine protease | Q9Y4P1 | ATG4B cleavage of LC3-PLA2, NBD-HPC fluorescence, 1 h | inhibition, % at 8.33 µM | 340,000 compounds, 0.51% hits; in the data active = inhibition above about 40%
B2AR ag CP1: agonists of human beta-2 adrenergic receptor. shares compounds with Beta2AR agonist. Am2.2-beta2AR cells, FAP surface receptor, flow cytometry; hits give low values. percent response (surface receptor), % at 10 µM. 1,100 compounds, 25% hits. AID 540358;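 active = surface receptor percent response at or below 58%, roughly 3 SD from nonfluorescent compounds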
FAP fluor counter: fluorescence artifact in beta-2AR agonist FAP counterscreen. shares compounds with Beta2AR agonist. Am2.2 cells, FAP fluorogen flow cytometry; hits give low values. calls only at 10 µM. 1,100 tested, under 10 active. AID 588765;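 active = percent response below a set limit in fluorescence channel 1 and below 50% in channel 8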
Large screens that a line does not name were inactive (follow-up assays come after a bar, where shown).

CCCCn1c(N)c(N(CCOC)C(=O)CN(C)S(=O)(=O)c2ccc(F)cc2)c(=O)[nH]c1=O	none (no result: MEKK3 PB1 HTS, Dynein cargo inh, MEKK2mut PB1 HTS, MEKK2 WT-MEK5)
O=C(COC(=O)c1ccccc1C(=O)c1ccc(Cl)c([N+](=O)[O-])c1)NC1CC1	Beta2AR agonist 43 | B2AR ag CP1 inactive | FAP fluor counter inactive
C[C@@H]1CC[C@H](Cc2ccc(-n3cccc3)cc2)N1C(=O)OC(C)(C)C	none (no result: Beta2AR agonist, MEKK3 PB1 HTS, Dynein cargo inh, MEKK2mut PB1 HTS, MEKK2 WT-MEK5, ATG4B inhibitor) | B2AR ag CP1 inactive | FAP fluor counter inactive
CC(C)Cn1nc(NS(=O)(=O)c2ccccc2)c2cc3ccccc3nc21	none | B2AR ag CP1 inactive | FAP fluor counter inactive
CCNS(=O)(=O)c1ccc2c3c(cccc13)C(=O)N2	none
COc1ccc2c(c1)sc(=NC(=O)CS(=O)(=O)c1ccc(F)cc1)n2C	none (no result: MEKK3 PB1 HTS, Dynein cargo inh, MEKK2mut PB1 HTS, MEKK2 WT-MEK5)
CCCc1cc(=O)[nH]c(SCC(=O)Nc2sccc2C#N)n1	none (no result: MEKK3 PB1 HTS, Dynein cargo inh, MEKK2mut PB1 HTS, MEKK2 WT-MEK5)
Cn1c(SCc2ccccc2)nnc1-c1c[nH]c2ccccc12	none
CCOC(=O)Cn1nc(C)n(-c2ccc(C(C)(C)C)cc2)c1=O	Beta2AR agonist 51 | B2AR ag CP1 inactive | FAP fluor counter inactive
CCn1c(O)c(N=NC(=O)CNc2ccc(C)cc2)c2ccccc21	none
COc1ccccc1C(=O)Oc1ccccc1C(=O)Nc1ccccc1	none
O=C(Nc1nc(-c2ccco2)cs1)c1ccccc1	Beta2AR agonist 43 | B2AR ag CP1 inactive | FAP fluor counter inactive
COc1ccc(NC(=O)CC2C(=O)N(c3ccc(F)cc3)C(=S)N2NC(=O)c2ccc(Cl)cc2)cc1 (stereo not drawn)	none
Cc1ccc(SCC(=O)Nc2ccc(-c3nnc(-c4ccco4)o3)cc2)cc1	Beta2AR agonist 82 | B2AR ag CP1 34 | FAP fluor counter inactive
COc1ccc(-c2c(-c3cc(OC)cc(OC)c3)n(C)c3ccc(-c4cc(F)cc(OC)c4)cc23)cc1	none (no result: MEKK3 PB1 HTS, Dynein cargo inh, MEKK2mut PB1 HTS, MEKK2 WT-MEK5)
C/C(=N/NC(=O)CNC(=O)/C=C/c1ccco1)c1ccc(Cl)cc1	none
Cc1cc(N2CCN(C(=O)c3ccco3)CC2)n2nc(-c3cccc(Cl)c3)cc2n1	Beta2AR agonist 42 | B2AR ag CP1 inactive | FAP fluor counter inactive
COc1cc(OC)cc(C(=O)N[C@H](C(=O)NCc2ccco2)C(C)C)c1	none
O=[N+]([O-])c1cc(S(=O)(=O)N2CCCCCC2)ccc1Cl	Beta2AR agonist 48 | B2AR ag CP1 inactive | FAP fluor counter inactive
CC(=N)c1c(O)cc(C)oc1=O	none (no result: MEKK3 PB1 HTS, Dynein cargo inh, MEKK2mut PB1 HTS, MEKK2 WT-MEK5)
O=C(CCNS(=O)(=O)c1ccc(OC(F)(F)F)cc1)NCCc1c[nH]c2ccccc12	none (no result: MEKK3 PB1 HTS, Dynein cargo inh, MEKK2mut PB1 HTS, MEKK2 WT-MEK5)
C=CCn1c(SCC(=O)Nc2ccc(O)cc2)nc2sc(C)c(C)c2c1=O	none (no result: MEKK3 PB1 HTS, Dynein cargo inh, MEKK2mut PB1 HTS, MEKK2 WT-MEK5)
O=C(CSc1ccc2nnc(-c3ccncc3)n2n1)Nc1nccs1	none
CCOc1ccccc1C1C(C#N)=C(N)N(N(C)C)C2=C1C(=O)CCC2 (stereo not drawn)	none (no result: Dynein cargo inh)
COc1ccc(-n2ccnc(SCC(=O)NC3CCCC3)c2=O)cc1	none (no result: Dynein cargo inh)
CC(C)(C)C(=O)CC1(O)C(=O)N(Cc2ccc(Cl)cc2)c2ccccc21 (stereo not drawn)	Beta2AR agonist 54 | B2AR ag CP1 inactive | FAP fluor counter inactive
CCOC(=O)C1CCCN(C(=O)c2ccc(Cn3c(=S)[nH]c4cc(C(=O)OC)ccc4c3=O)cc2)C1 (stereo not drawn)	none
COc1ccc(C(OCC(O)CNC(C)c2ccccc2)c2ccc(OC)cc2)cc1 (stereo not drawn)	Beta2AR agonist 51 (no result: Dynein cargo inh) | B2AR ag CP1 inactive | FAP fluor counter inactive
CCc1ccc(OCC(=O)Nc2ccc(-c3nc4ccccc4o3)c(O)c2)cc1	Beta2AR agonist 93 | B2AR ag CP1 1.1 | FAP fluor counter inactive
Cc1cc2cc(CN(CCCO)S(=O)(=O)c3cccc4nsnc34)c(=O)[nH]c2cc1C	none
O=C(NC1CC1)c1ccc(NC(=O)C2CCCCC2)cc1	none (no result: MEKK3 PB1 HTS, Dynein cargo inh, MEKK2mut PB1 HTS, MEKK2 WT-MEK5)
CCN(Cc1ccccc1)S(=O)(=O)c1cc(C(=O)NC(C)C2CC3CCC2C3)ccc1OC (stereo not drawn)	Beta2AR agonist 49 | B2AR ag CP1 52 | FAP fluor counter inactive
CCN(CC)CCC(c1ccc(OC)cc1)c1c(O)cc(OC)cc1OC (stereo not drawn)	none
Cc1c(-c2cccs2)[n+](=O)c2c(n1[O-])CCC2	none
CN(CCCN1CCOCC1)C(=O)c1cc(COc2cccc(C(F)(F)F)c2)on1	Beta2AR agonist 52 (no result: Dynein cargo inh) | B2AR ag CP1 inactive | FAP fluor counter inactive
CCOC(=O)CSc1nc2ccc(NC(=O)CSc3nnnn3Cc3ccccc3)cc2s1	Beta2AR agonist 54 | B2AR ag CP1 inactive | FAP fluor counter inactive
O=C1C2CCCCN2C(=O)N1CCCCN1CCN(c2cccc(C(F)(F)F)c2)CC1 (stereo not drawn)	Beta2AR agonist 59 (no result: MEKK3 PB1 HTS, Dynein cargo inh, MEKK2mut PB1 HTS, MEKK2 WT-MEK5) | B2AR ag CP1 inactive | FAP fluor counter inactive
CCN(CC)c1ccc(/C=N/N(c2ccccc2)c2ccccc2)c(O)c1	none
COc1ccc(C(=O)OCC(=O)NCC2CCCCC2)cc1F	none (no result: MEKK3 PB1 HTS, Dynein cargo inh, MEKK2mut PB1 HTS, MEKK2 WT-MEK5)
N#C/C(=C\c1coc2ccccc2c1=O)C(N)=S	none
Cn1c(=O)n(CC(=O)NCC2CCCO2)c(=O)c2c3c(sc21)COC(C)(C)C3 (stereo not drawn)	none (no result: Dynein cargo inh)
Cc1ccc(OCC(=O)Nc2ccc3c(c2)nc(CCN2CCN(C)CC2)n3C)cc1	none | B2AR ag CP1 inactive | FAP fluor counter inactive
COC(=O)CSc1snnc1-c1ccc(Cl)cc1Cl	none
COc1ccc(-n2ccnc(SCC(=O)NC3CCCCC3)c2=O)cc1	Beta2AR agonist 93 (no result: Dynein cargo inh) | B2AR ag CP1 inactive | FAP fluor counter inactive
O=C(/C=C/c1ccc([N+](=O)[O-])cc1)N(c1ccccn1)C1CCCCC1	none
CN(C)c1ccc(-c2noc(C3CCN(S(=O)(=O)c4cccc(Cl)c4)CC3)n2)cc1	Beta2AR agonist 65 | B2AR ag CP1 39 | FAP fluor counter inactive
COc1ccc(-n2c(Cc3cc(=O)[nH]c(=O)[nH]3)nnc2SCC(=O)NC2CCCC2)cc1	Beta2AR agonist 52 | B2AR ag CP1 inactive | FAP fluor counter inactive
CC1OC2(C)OC(=N)C1(C#N)C(C#N)(C#N)C2c1ccccc1 (stereo not drawn)	none
CN1CCN(CCc2nc3cc(NC(=O)COc4ccc(Cl)cc4)ccc3n2C)CC1	Beta2AR agonist 47 (no result: Dynein cargo inh) | B2AR ag CP1 inactive | FAP fluor counter inactive

Screening data from PubChem BioAssay.
